The test system of one data set is Mus musculus. As to the kind of experiment: Reduction in triglyceride excursion in mouse at 10 mg/kg, po measured at 18 hrs by lipid tolerance test. The format is functional. Also on record: scale not given: the % may be the effect or the level left. The method, boiled down: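 Mouse lipid tolerance test. Oral dose of 10 mg/kg as a suspension in 0.5% methylcellulose; triglyceride reduction read at 18 h.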

For data set [1], the target named is T1, Diacylglycerol O-acyltransferase 1 (Mus musculus, UniProt Q9Z2A7).
T1 sequence (Q9Z2A7 whole entry): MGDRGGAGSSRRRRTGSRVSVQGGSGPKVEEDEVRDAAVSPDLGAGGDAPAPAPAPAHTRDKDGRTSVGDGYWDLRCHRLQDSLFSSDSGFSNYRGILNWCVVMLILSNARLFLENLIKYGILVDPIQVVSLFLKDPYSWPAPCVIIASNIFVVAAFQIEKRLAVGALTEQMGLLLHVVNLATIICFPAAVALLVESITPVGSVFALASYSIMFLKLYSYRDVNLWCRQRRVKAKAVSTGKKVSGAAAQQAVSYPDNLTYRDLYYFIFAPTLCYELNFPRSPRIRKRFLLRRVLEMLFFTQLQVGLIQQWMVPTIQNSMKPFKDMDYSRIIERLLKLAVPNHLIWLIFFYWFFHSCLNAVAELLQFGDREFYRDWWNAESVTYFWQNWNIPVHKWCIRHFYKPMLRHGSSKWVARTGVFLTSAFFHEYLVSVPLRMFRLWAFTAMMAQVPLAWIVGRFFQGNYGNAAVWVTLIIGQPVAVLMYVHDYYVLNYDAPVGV
Briefly: Inhibition of mouse DGAT1.

A short description of data set [2]: Lipophilicity, log D of the compound by HPLC analysis. The format is physicochemical.
The target of data set [3] is T2, Diacylglycerol O-acyltransferase 1 (Homo sapiens, UniProt O75907).
T2 sequence (O75907 whole entry): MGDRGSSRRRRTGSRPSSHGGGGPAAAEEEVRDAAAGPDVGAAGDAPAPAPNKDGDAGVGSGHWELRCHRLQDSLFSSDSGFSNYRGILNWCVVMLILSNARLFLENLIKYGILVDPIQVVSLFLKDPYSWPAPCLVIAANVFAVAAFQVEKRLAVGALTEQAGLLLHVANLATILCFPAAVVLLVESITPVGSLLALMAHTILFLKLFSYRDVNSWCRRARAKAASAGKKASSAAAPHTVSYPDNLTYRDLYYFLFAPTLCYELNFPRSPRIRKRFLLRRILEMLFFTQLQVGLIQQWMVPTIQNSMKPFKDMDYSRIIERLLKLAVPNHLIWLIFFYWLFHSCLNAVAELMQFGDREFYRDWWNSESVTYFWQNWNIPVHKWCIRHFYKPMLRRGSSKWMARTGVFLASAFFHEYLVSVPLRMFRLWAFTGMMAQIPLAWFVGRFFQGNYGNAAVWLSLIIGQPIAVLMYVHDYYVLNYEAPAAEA
Briefly: Inhibition of human DGAT1.

In another data set the test system is Rhesus monkey. Briefly: AUC in rhesus monkey assessed as trans-4-(5-(5-fluoro-1H-benzo[d]imidazol-2-yl)-2,3'-bipyridin-6'-yloxy)cyclohexanecarboxylic acid at 2 mg/kg, po. The format is ADME, organism-based, Macaca mulatta, Plasma. Also on record: dose 2 mg/kg, route oral. The settings on record: in vivo. Summed up: (§1)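 Rhesus monkeys; iv 1 mg/kg as a solution in EtOH/PEG400/water (10:50:40), and oral 2 mg/kg as a solution in 0.5% methylcellulose. Plasma measured for the parent and the epimer metabolite.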

Data set [4] in a line: AUC in rhesus monkey at 2 mg/kg, po. The format is ADME, organism-based, Macaca mulatta. Also on record: dose 2 mg/kg, route oral. The note with it: plasma. Summed up:
as §1

Data set [5] in a line: Cmax in rhesus monkey at 2 mg/kg, po. The note with it: in vivo. The format is ADME, organism-based, Macaca mulatta. Also on record: dose 2 mg/kg, route oral. The method, boiled down: as §1
Data set [6] in a line: Tmax in rhesus monkey at 2 mg/kg, po. The format is ADME, organism-based, Macaca mulatta. Also on record: dose 2 mg/kg, route oral. The settings on record: in vivo. Summed up: as §1
Data set [7] is described as follows: Half life in rhesus monkey at 1 mg/kg, iv. The format is ADME, organism-based, Macaca mulatta. Also on record: dose 1 mg/kg, route intravenous. The note with it: in vivo. Summed up:
as §1

A short description of data set [8]: Volume of distribution at steady state in rhesus monkey at 1 mg/kg, iv. The format is ADME, organism-based, Macaca mulatta. Also on record: dose 1 mg/kg, route intravenous. The note with it: in vivo, read-out: Vdss. The method, boiled down:
as §1

Data set [9] in a line: Clearance in rhesus monkey at 1 mg/kg, iv. The format is ADME, organism-based, Macaca mulatta. Also on record: dose 1 mg/kg, route intravenous. The note with it: in vivo. The method, boiled down:
as §1

The nature of data set [10]: Bioavailability in rhesus monkey at 1 mg/kg, iv. The format is ADME, organism-based, Macaca mulatta. The note with it: in vivo. The method, boiled down:
as §1

For another data set, the system named is Canis familiaris. Briefly: AUC in beagle dog assessed as trans-4-(5-(5-fluoro-1H-benzo[d]imidazol-2-yl)-2,3'-bipyridin-6'-yloxy)cyclohexanecarboxylic acid at 2 mg/kg, po. The format is ADME, organism-based, Canis lupus familiaris, Plasma. Also on record: dose 2 mg/kg, route oral. The settings on record: in vivo. Summed up:
(§2)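 Beagles; iv 0.55 mg/kg as a solution in EtOH/PEG400/water (10:50:40), and oral 2 mg/kg as a solution in 0.5% methylcellulose. Plasma measured for the parent and the epimer metabolite.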

A short description of data set [11]: AUC in beagle dog at 2 mg/kg, po. The format is ADME, organism-based, Canis lupus familiaris. Also on record: dose 2 mg/kg, route oral. The settings on record: plasma. Summed up: as §2
Data set [12] can be described thus: Tmax in beagle dog at 2 mg/kg, po. Also on record: dose 2 mg/kg, route oral. The format is ADME, organism-based, Canis lupus familiaris. The settings on record: in vivo. The method, boiled down:
as §2

Data set [13] in a line: Cmax in beagle dog at 2 mg/kg, po. The format is ADME, organism-based, Canis lupus familiaris. The note with it: in vivo. Also on record: dose 2 mg/kg, route oral. Summed up: as §2
Data set [14] in a line: Half life in beagle dog at 0.55 mg/kg, iv. The note with it: in vivo. Also on record: dose 0.55 mg/kg, route intravenous. The format is ADME, organism-based, Canis lupus familiaris. The method, boiled down: as §2
Data set [15] in a line: Volume of distribution at steady state in beagle dog at 0.55 mg/kg, iv. The format is ADME, organism-based, Canis lupus familiaris. Also on record: dose 0.55 mg/kg, route intravenous. The note with it: in vivo, read-out: Vdss. Summed up:
as §2

The nature of data set [16]: Clearance in beagle dog at 0.55 mg/kg, iv. Also on record: dose 0.55 mg/kg, route intravenous. The format is ADME, organism-based, Canis lupus familiaris. The settings on record: in vivo. Summed up: as §2
The nature of data set [17]: Bioavailability in beagle dog at 0.55 mg/kg, iv. The format is ADME, organism-based, Canis lupus familiaris. The settings on record: in vivo. The method, boiled down:
as §2

Another data set deals with Rattus norvegicus. Briefly: AUC in Sprague-Dawley rat assessed as trans-4-(5-(5-fluoro-1H-benzo[d]imidazol-2-yl)-2,3'-bipyridin-6'-yloxy)cyclohexanecarboxylic acid at 10 mg/kg, po. The format is ADME, organism-based, Plasma. Also on record: dose 10 mg/kg, route oral. The settings on record: in vivo. The method, boiled down: (§3)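 Sprague–Dawley rats; oral 10 mg/kg given as a solid dispersion formulation, with the iv arm at 1 mg/kg in EtOH/PEG400/water (10:50:40). Plasma exposure measured for the parent and for the epimer metabolite.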

The nature of data set [18]: AUC in Sprague-Dawley rat at 10 mg/kg, po. The format is ADME, organism-based. Also on record: dose 10 mg/kg, route oral. The note with it: plasma. Summed up:
as §3

The nature of data set [19]: Tmax in Sprague-Dawley rat at 10 mg/kg, po. The format is ADME, organism-based. Also on record: dose 10 mg/kg, route oral. The settings on record: in vivo. Summed up: as §3
Data set [20] in a line: Half life in Sprague-Dawley rat at 1 mg/kg, iv. The format is ADME, organism-based. The note with it: in vivo. Also on record: dose 1 mg/kg, route intravenous. Summed up:
(§4)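 Sprague–Dawley rats; intravenous dose of 1 mg/kg given as a solution in EtOH/PEG400/water (10:50:40).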

Data set [21] in a line: Cmax in Sprague-Dawley rat at 10 mg/kg, po. The format is ADME, organism-based. Also on record: dose 10 mg/kg, route oral. The settings on record: in vivo. The method, boiled down:
as §3

Data set [22] is described as follows: Volume of distribution at steady state in Sprague-Dawley rat at 1 mg/kg, iv. The format is ADME, organism-based. Also on record: dose 1 mg/kg, route intravenous. The settings on record: in vivo, read-out: Vdss. Summed up: as §4
Data set [23] can be described thus: Clearance in Sprague-Dawley rat at 1 mg/kg, iv. The format is ADME, organism-based. The note with it: in vivo. Also on record: dose 1 mg/kg, route intravenous. The method, boiled down:
as §4

The nature of data set [24]: Bioavailability in Sprague-Dawley rat at 1 mg/kg, iv. The note with it: in vivo. The format is ADME, organism-based. Summed up:
as §4

As usually defined, the IC50 is the concentration needed to halve the response being measured. One may read the logD as lipophilicity at a set pH, counting ionised and neutral species. Compound `O=C(O)[C@H]1CC[C@@H](Oc2ccc(-c3ccc(-c4nc5cc(C(F)(F)F)ccc5[nH]4)cn3)cn2)CC1` yielded an Activity in the data set on Mus musculus of 84%. In addition, the IC50 in [1] was 2.2 nM; in data set [3], 1.7 nM. Moreover, the logD in [2] turned out to be 1.62.

With `O=C(O)[C@H]1CC[C@H](Oc2ccc(-c3ccc(-c4nc5cc(F)c(F)cc5[nH]4)cn3)cn2)CC1`, the IC50 in data set [1] stood at 4.3 nM; in data set [3] it was 1.3 nM.

Consider `CS(=O)(=O)c1ccc2nc(-c3ccc(-c4ccc(O[C@H]5CC[C@@H](C(=O)O)CC5)nc4)nc3)[nH]c2c1`, for which the IC50 came out at 358 nM in data set [1] and 101 nM in [3].

`N#Cc1ccc2nc(-c3ccc(-c4ccc(O[C@H]5CC[C@@H](C(=O)O)CC5)nc4)nc3)[nH]c2c1`: the IC50 is 36 nM in data set [1] and 3.2 nM in data set [3].

`O=C(O)[C@H]1CC[C@H](Oc2ccc(-c3ccc(-c4nc5cc(Cl)ccc5[nH]4)cn3)cn2)CC1` displayed an Activity in the data set on Mus musculus of 83%. In addition, the IC50 in data set [1] was 4.2 nM; in data set [3], 2 nM. The compound further registered a logD in [2] of 1.43.

On to `O=C(O)C[C@H]1CC[C@H](c2ccc(-c3ccc(-c4nc5cc(Cl)ccc5[nH]4)cn3)cc2)CC1`, for which the IC50 is 1 nM in data set [1] and 1.1 nM in [3]. Also, in data set [2], the logD stood at 1.8.

One may read the AUC as concentration integrated over time. For orientation: Cmax means the maximum level reached in the sampled fluid or tissue. Usually Tmax stands for the time from dosing to the highest level. As a reminder, the half-life is the time in which the quantity being followed falls by half. For orientation: clearance means the volume of plasma or blood freed of the substance per unit of time. In general, bioavailability refers to dose-corrected exposure relative to a reference, in per cent. Take `O=C(O)[C@H]1CC[C@@H](Oc2ccc(-c3ccc(-c4nc5ccc(F)cc5[nH]4)cn3)cn2)CC1`: the AUC is 560 nM·h in the data set with Rhesus monkey; 200 nM·h in data set [4]; 60 nM·h in the data set with Canis familiaris; 50 nM·h in data set [11]; 2470 nM·h in the data set with Rattus norvegicus; 250 nM·h in data set [18]. Moreover, the Cmax in [5] was 0.01 µM; in [13], 0.06 µM; in data set [21], 0.06 µM. Also, the Tmax turned out to be 8 h in data set [6], 0.25 h in data set [12] and 2 h in [19]. In addition, the half-life in data set [7] is 2 h; in data set [14], 0.82 h; in data set [20], 1.69 h. Besides, the Vd worked out at 0.37 L/kg in [8], 0.63 L/kg in [15] and 2.18 L/kg in data set [22]. Moreover, the clearance in [9] amounted to 0.744 L/h/kg; in data set [16], 1.94 L/h/kg; in [23] it was 1.91 L/h/kg. Also, the bioavailability worked out at 3% in [10], 2% in data set [17] and 2% in data set [24]. Further, the IC50 in data set [1] was 3.4 nM; in data set [3], 2 nM. The logD in [2] came out at 1.02.

In turn, `O=C(O)[C@H]1CC[C@H](Oc2ccc(-c3ccc(-c4nc5cc(C(F)(F)F)ccc5[nH]4)cn3)cn2)CC1` had an Activity in the data set on Mus musculus of 84%. In addition, the IC50 in [1] stood at 4.4 nM; in [3], 3 nM. The compound also registered a logD in data set [2] of 1.72.

As for `O=C(O)[C@H]1CC[C@@H](Oc2ccc(-c3ccc(-c4nc5ccc(OC(F)(F)F)cc5[nH]4)cn3)cn2)CC1`, the IC50 in data set [1] stood at 4.6 nM; in data set [3] it was 3.9 nM.
